This note sets out measurements from ChEMBL document CHEMBL1152541, “Staurosporine tethered peptide ligands that target cAMP-dependent protein kinase (PKA): optimization and selectivity profiling” (Bioorg Med Chem, 2009).

*1 amine or outer side, *2 acyl side, *3 side chain or, on linkers, in order; H or OH if unused. Where a SMILES comes first, the peptide text is derived from it. Bridges are numbered along the chain shown (N, C = ends). [ ]: non-standard residue; d: D form. The star is where a group is joined. Staurosporine = CO[C@@H]1[C@H](N(C)*)C[C@H]2O[C@]1(C)n1c3ccccc3c3c4c(c5c6ccccc6n2c5c31)C(=O)NC4; Suc = O=C(CCC(=O)[*:2])[*:1]; Dap = NC[C@H](N)C(=O)O; βAla = NCCC(=O)O

For assay [1], the target named is RAC-alpha serine/threonine-protein kinase (Homo sapiens) (UniProt P31749). The assay can be described thus: Binding affinity to human AKT1 at 500 nM by cell-based competition binding assay relative to control in presence of DTT. In short, it runs like this:
(§1)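 Kinase binding profiling ran on a commercial (Ambit) competitive binding screen against a panel of 90 kinases. The screen used reducing conditions with 7.5 mM DTT. To withstand the DTT, the bivalent ligand was tested as its amide isostere, with the disulfide replaced. A staurosporine derivative carrying a 3 β-alanine linker was run as the reference compound.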

Assay [2] concerns the target Fibroblast growth factor receptor 2 (Homo sapiens) (UniProt P21802). The assay can be described thus: Binding affinity to human FGFR2 at 500 nM by cell-based competition binding assay relative to control in presence of DTT. In short, it runs like this: (§2)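 Commercial (Ambit) competitive kinase-binding panel of 90 kinases measured the binding profile. Run under reducing conditions of 7.5 mM DTT. Binding is expressed relative to control.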

Assay [3] has as its target Serine/threonine-protein kinase B-raf (Homo sapiens) (UniProt P15056). Nature of the assay: Binding affinity to human BRAF at 500 nM by cell-based competition binding assay relative to control in presence of DTT. An outline of the steps: as §1
The target in assay [4] is Dual specificity tyrosine-phosphorylation-regulated kinase 1B (Homo sapiens) (UniProt Q9Y463). The assay can be described thus: Binding affinity to human DYRK1B at 200 nM by cell-based competition binding assay relative to control in presence of DTT. In short, it runs like this: as §2
Chain of Dual specificity tyrosine-phosphorylation-regulated kinase 1B (Homo sapiens) (Q9Y463 whole entry, looked up, canonical isoform): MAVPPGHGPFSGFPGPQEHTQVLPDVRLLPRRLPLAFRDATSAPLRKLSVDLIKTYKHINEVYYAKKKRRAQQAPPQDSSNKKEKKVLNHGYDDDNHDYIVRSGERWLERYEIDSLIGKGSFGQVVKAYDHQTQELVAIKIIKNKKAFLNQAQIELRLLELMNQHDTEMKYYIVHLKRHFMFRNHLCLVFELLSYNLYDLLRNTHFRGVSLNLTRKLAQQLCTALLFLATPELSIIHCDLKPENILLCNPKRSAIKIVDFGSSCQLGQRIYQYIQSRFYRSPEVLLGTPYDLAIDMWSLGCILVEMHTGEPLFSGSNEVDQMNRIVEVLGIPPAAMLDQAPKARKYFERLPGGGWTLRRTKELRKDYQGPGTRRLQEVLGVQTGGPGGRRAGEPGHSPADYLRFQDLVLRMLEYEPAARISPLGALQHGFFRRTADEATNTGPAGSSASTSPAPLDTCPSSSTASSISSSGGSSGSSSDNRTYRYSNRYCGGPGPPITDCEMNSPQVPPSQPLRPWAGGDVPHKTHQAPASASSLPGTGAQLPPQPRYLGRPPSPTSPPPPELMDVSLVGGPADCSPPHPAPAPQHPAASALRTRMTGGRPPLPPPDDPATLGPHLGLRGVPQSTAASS
For assay [5], the target named is Phosphatidylinositol 4,5-bisphosphate 3-kinase catalytic subunit gamma isoform (Homo sapiens) (UniProt P48736). The assay can be described thus: Binding affinity to human PIK3Cgamma at 200 nM by cell-based competition binding assay relative to control in presence of DTT.
Chain of Phosphatidylinositol 4,5-bisphosphate 3-kinase catalytic subunit gamma isoform (Homo sapiens) (P48736 whole entry, looked up, canonical isoform): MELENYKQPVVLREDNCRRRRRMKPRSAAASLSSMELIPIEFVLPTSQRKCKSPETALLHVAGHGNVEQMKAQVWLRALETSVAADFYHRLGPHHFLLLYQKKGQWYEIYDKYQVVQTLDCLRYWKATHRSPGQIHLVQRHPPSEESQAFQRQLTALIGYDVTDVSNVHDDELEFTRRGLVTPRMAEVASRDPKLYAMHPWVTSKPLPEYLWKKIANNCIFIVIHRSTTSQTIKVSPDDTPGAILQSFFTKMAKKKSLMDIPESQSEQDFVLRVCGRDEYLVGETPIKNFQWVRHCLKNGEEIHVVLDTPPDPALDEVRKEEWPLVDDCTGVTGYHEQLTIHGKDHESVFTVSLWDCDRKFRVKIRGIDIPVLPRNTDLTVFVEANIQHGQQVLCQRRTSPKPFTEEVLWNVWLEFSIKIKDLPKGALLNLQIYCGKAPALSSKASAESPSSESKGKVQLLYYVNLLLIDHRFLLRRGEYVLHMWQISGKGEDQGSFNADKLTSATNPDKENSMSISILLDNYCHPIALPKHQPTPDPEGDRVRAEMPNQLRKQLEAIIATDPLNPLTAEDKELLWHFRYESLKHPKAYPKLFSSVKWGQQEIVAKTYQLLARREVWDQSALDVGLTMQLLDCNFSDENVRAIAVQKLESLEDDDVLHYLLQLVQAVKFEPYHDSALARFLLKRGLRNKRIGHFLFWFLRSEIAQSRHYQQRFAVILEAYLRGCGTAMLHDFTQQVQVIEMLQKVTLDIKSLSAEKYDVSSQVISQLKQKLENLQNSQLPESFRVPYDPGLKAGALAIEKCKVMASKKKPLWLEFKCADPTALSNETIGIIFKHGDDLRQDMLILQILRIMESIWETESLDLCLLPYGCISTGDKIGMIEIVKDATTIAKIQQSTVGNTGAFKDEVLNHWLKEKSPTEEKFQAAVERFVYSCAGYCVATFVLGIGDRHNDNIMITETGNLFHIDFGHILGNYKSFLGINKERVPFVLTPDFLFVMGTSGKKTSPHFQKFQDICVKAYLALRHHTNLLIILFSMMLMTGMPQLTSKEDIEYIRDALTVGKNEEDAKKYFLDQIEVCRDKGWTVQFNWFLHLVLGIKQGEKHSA
The target of assay [6] is Macrophage colony-stimulating factor 1 receptor (Homo sapiens) (UniProt P07333). The assay can be described thus: Binding affinity to human CSF1R at 200 nM by cell-based competition binding assay relative to control in presence of DTT. An outline of the steps:
as §2

Assay [7] has as its target T1, Protein kinase C epsilon type (Homo sapiens) (UniProt Q02156).
T1 sequence (whole entry): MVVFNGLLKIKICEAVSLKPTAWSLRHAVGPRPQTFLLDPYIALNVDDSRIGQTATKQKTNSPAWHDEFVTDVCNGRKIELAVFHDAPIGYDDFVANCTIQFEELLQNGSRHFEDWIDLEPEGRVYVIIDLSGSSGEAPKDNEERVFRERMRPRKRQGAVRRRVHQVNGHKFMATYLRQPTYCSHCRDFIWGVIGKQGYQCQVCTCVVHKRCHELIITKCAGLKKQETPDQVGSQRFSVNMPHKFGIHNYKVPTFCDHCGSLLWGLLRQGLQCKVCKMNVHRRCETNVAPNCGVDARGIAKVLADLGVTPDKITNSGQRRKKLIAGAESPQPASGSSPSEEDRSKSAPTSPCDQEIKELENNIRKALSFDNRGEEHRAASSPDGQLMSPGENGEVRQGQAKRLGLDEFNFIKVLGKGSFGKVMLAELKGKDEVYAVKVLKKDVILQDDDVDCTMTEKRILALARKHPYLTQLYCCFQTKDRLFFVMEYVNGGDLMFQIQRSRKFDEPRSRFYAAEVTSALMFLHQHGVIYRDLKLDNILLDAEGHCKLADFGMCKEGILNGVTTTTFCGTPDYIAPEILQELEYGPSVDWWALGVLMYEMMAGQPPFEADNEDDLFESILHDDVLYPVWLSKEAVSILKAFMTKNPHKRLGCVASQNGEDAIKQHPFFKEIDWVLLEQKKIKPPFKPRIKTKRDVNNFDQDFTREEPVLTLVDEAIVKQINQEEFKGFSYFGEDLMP
Nature of the assay: Binding affinity to human PRKCepsilon at 200 nM by cell-based competition binding assay relative to control in presence of DTT.

Assay [8] deals with MAP kinase-activated protein kinase 2 (Homo sapiens) (UniProt P49137). The assay can be described thus: Binding affinity to human MAPKAPK2 at 200 nM by cell-based competition binding assay relative to control in presence of DTT. An outline of the steps: (§3)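 Competition binding screen (Ambit) across a panel of 90 kinases, scoring test ligand displacement of each kinase's binding relative to control. The screen ran under reducing conditions with 7.5 mM DTT.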
Chain of MAP kinase-activated protein kinase 2 (Homo sapiens) (P49137 whole entry, looked up): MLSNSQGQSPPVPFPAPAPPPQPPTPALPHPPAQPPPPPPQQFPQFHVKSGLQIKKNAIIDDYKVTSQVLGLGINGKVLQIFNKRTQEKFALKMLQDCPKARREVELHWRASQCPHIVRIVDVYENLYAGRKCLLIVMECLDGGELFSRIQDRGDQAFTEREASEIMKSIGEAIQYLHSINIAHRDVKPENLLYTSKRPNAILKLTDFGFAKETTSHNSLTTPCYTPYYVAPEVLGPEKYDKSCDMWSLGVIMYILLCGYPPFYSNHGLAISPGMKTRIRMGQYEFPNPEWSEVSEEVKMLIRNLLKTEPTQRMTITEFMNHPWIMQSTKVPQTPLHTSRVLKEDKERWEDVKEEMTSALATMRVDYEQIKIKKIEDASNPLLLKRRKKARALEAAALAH

In assay [9] the target is Fibroblast growth factor receptor 2 (Homo sapiens) (UniProt P21802). The assay can be described thus: Binding affinity to human FGFR2 at 50 nM by cell-based competition binding assay relative to control in presence of DTT. An outline of the steps:
as §2

Assay [10] addresses Mitogen-activated protein kinase 11 (Homo sapiens) (UniProt Q15759). The assay can be described thus: Binding affinity to human p38beta at 50 nM by cell-based competition binding assay relative to control in presence of DTT.
Assay [11] addresses T2, Tyrosine-protein kinase JAK3 (Homo sapiens) (UniProt P52333).
T2 sequence (whole entry): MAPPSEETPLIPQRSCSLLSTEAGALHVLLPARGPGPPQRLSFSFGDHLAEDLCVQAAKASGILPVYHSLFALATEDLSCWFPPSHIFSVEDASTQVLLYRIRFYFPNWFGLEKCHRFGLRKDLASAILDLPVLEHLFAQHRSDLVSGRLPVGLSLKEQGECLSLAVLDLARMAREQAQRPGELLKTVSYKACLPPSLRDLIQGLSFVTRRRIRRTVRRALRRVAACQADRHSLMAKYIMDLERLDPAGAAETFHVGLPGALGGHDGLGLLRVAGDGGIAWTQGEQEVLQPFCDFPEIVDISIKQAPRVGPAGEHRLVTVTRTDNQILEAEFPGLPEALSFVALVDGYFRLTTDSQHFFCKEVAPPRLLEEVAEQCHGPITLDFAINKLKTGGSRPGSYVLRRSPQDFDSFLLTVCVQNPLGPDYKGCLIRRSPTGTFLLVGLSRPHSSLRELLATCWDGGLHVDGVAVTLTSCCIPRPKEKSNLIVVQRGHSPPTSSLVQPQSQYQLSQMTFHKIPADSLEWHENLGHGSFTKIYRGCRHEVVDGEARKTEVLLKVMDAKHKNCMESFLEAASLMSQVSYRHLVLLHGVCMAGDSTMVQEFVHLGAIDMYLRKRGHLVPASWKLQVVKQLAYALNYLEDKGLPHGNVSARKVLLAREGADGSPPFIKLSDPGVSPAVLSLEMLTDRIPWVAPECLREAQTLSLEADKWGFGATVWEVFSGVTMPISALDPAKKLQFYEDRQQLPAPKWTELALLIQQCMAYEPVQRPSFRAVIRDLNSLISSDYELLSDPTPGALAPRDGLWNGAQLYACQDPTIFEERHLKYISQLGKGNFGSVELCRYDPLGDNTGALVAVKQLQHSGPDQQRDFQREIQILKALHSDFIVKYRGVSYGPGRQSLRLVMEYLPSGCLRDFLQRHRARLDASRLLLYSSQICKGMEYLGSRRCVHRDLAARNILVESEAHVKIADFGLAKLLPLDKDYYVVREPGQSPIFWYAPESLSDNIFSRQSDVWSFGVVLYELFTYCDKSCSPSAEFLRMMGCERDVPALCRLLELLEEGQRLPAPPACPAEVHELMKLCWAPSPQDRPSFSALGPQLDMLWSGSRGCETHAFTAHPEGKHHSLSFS
Nature of the assay: Binding affinity to human JAK3 kinase domain 2 at 50 nM by cell-based competition binding assay relative to control in presence of DTT. An outline of the steps: as §3

Chain of Fibroblast growth factor receptor 2 (Homo sapiens) (P21802 22-821 limits assumed): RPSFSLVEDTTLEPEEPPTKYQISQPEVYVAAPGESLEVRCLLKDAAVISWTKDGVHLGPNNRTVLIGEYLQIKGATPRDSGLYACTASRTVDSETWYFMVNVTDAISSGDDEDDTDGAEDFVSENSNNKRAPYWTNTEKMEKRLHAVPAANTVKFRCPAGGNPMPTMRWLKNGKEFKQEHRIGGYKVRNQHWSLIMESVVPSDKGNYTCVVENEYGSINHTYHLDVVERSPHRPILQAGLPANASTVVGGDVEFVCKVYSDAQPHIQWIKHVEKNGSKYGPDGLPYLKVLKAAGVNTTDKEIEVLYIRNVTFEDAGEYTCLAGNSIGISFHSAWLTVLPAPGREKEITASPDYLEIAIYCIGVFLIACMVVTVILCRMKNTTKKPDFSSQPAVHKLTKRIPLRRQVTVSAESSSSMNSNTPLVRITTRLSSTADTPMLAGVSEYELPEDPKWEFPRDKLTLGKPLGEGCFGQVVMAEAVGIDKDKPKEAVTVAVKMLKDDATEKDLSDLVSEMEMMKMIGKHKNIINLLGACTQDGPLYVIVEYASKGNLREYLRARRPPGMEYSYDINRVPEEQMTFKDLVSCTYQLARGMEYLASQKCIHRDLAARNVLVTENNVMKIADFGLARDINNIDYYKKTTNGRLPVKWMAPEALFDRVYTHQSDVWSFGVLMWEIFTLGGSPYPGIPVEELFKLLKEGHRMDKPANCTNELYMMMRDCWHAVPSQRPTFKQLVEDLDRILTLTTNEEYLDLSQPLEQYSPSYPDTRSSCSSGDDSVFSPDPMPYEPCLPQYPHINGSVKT
Chain of Macrophage colony-stimulating factor 1 receptor (Homo sapiens) (P07333 whole entry): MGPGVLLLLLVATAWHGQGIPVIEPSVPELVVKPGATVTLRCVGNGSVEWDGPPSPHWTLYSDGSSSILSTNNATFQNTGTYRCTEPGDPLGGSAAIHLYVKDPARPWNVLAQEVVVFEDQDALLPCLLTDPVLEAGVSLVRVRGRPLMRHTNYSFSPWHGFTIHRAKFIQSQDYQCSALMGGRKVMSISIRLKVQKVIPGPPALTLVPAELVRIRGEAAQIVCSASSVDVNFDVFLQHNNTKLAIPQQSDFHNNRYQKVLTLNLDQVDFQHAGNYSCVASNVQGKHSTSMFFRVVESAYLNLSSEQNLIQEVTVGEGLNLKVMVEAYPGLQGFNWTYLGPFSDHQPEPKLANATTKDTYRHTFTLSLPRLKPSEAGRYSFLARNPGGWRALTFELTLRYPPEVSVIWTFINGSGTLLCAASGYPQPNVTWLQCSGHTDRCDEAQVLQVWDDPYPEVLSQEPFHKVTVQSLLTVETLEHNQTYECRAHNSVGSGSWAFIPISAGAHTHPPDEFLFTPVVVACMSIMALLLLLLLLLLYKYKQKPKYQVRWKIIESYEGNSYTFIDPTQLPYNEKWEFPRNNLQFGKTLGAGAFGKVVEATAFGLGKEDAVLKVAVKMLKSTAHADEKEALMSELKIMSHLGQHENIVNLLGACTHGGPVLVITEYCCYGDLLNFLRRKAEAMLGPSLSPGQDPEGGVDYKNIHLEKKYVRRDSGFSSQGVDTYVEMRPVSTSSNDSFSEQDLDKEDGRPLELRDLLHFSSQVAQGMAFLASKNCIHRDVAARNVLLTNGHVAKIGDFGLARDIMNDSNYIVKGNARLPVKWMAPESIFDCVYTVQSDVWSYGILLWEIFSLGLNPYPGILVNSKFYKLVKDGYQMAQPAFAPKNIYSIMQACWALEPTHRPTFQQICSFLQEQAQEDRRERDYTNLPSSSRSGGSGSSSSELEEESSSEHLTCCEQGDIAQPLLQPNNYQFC
Chain of Mitogen-activated protein kinase 11 (Homo sapiens) (Q15759 whole entry): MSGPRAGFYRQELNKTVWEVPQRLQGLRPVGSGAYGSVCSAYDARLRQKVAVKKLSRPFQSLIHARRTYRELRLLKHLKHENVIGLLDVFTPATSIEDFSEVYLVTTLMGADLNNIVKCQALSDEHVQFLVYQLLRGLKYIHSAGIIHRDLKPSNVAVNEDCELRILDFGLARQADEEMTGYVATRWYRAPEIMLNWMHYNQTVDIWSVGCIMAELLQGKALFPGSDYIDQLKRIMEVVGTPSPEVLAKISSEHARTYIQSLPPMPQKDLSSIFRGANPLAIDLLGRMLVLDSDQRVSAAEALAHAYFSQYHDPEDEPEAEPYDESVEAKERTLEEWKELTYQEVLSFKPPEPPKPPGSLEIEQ
Chain of Serine/threonine-protein kinase B-raf (Homo sapiens) (P15056 whole entry): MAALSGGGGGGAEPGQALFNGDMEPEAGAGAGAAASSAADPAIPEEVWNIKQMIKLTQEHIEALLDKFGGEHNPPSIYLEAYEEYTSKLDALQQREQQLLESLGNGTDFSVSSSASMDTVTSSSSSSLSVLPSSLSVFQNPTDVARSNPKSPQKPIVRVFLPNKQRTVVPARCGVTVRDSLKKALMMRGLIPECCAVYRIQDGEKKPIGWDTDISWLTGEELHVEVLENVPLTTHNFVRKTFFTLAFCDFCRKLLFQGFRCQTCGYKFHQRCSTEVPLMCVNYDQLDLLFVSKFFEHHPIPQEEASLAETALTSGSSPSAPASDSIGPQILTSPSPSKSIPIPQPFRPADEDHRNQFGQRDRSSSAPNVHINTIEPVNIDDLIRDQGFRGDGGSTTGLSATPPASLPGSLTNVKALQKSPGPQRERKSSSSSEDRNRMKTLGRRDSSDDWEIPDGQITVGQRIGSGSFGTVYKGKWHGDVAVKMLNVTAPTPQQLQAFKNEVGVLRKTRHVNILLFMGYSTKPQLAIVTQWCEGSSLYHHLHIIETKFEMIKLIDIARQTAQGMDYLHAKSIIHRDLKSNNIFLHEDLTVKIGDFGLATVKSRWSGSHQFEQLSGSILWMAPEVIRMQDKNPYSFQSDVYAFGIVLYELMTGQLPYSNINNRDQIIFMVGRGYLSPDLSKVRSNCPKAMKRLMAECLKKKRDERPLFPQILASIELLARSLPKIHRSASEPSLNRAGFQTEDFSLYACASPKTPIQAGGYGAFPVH

Take `CO[C@@H]1[C@H](N(C)C(=O)CCC(=O)NCCC(=O)NCCC(=O)NCCC(N)=O)C[C@H]2O[C@]1(C)n1c3ccccc3c3c4c(c5c6ccccc6n2c5c31)C(=O)NC4`: the results for the Activity in assay [1], in assay [2] and in assay [3] were 100%, 27% and 100%, respectively.

Regarding `CO[C@@H]1[C@H](N(C)C(=O)CCC(=O)NCCC(=O)NCCC(=O)NCCC(=O)NCCC(=O)NCCC(=O)NCCC(=O)NCCC(=O)N[C@H]2CSSC[C@@H](C(=O)NCC(N)=O)NC(=O)CNC(=O)[C@H](Cc3ccccc3)NC(=O)[C@H](C(C)C)NC(=O)[C@H](CCCNC(=N)N)NC(=O)[C@H](Cc3ccccc3)NC(=O)[C@H](C(C)C)NC2=O)C[C@H]2O[C@]1(C)n1c3ccccc3c3c4c(c5c6ccccc6n2c5c31)C(=O)NC4` ({Staurosporine-Suc-βAla-βAla-βAla-βAla-βAla-βAla-βAla}-CVFRVFGCG-NH2; disulfide 1-8), the Activity amounted to 14% in [4]; 100% in assay [5]; 44% in assay [6]; 0% in assay [7]; 100% in assay [8].

For `CO[C@@H]1[C@H](N(C)C(=O)CCC(=O)NCCC(=O)NCCC(=O)NCCC(=O)NCCC(=O)NCCC(=O)NCCC(=O)NCCC(=O)N[C@H]2CNC(=O)C[C@@H](C(N)=O)NC(=O)CNC(=O)[C@H](Cc3ccccc3)NC(=O)[C@H](C(C)C)NC(=O)[C@H](CCCNC(=N)N)NC(=O)[C@H](Cc3ccccc3)NC(=O)[C@H](C(C)C)NC2=O)C[C@H]2O[C@]1(C)n1c3ccccc3c3c4c(c5c6ccccc6n2c5c31)C(=O)NC4` ({Staurosporine-Suc-βAla-βAla-βAla-βAla-βAla-βAla-βAla}-[Dap]VFRVFGD-NH2; lactam 1-8), the figures for the Activity in assay [9], in [10] and in [11] were 86%, 100% and 16%, respectively.
